In brackets after ≈: the same amount, converted by molar mass. Activity calls are given as the source filed them. No cut-off for these calls is given here.
Key:
Candida albicans [1] = assay: Antifungal activity against Candida albicans isolate 17 grown in RPMI 1640 medium incubated for 24 hrs by microdilution method; format: functional; details: isolate 17, 24 h
Outline: (§1)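 C. albicans standard strain SC5314 and clinical isolates g5 and 17# tested by broth microdilution in YNB or RPMI 1640 medium. Plates incubated at 35 °C for up to 72 h, with visual readings taken at 24 h. MIC taken as the lowest concentration preventing visible growth.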

Ceratobasidium cereale = assay: Antifungal activity against Rhizoctonia cerealis assessed as reduction in growth at 50 mg/l by mycelium growth rate method relative to control; format: functional
Outline: (§2)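 Mycelium growth rate method against S. sclerotiorum, P. capsici, P. piricola, R. cerealis, W. anthracnose and R. bakanae. Each compound tested at 50 mg/L, with chlorothalonil and PTB as controls. Relative inhibitory ratio (%) calculated from mycelial growth.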

Candida albicans [2] = assay: Antifungal activity against Candida albicans SC5314 grown in RPMI 1640 medium incubated for 24 hrs by microdilution method; format: functional; details: SC5314, 24 h; outline: as §1
Candida albicans [3] = assay: Inhibition of Candida albicans AHAS catalytic subunit at 10 uM using pyruvate as substrate measured after 30 mins by colorimetric method relative to control
Outline: (§3)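 Colorimetric assay in 50 mM potassium phosphate pH 7.0 with 50 mM pyruvate, 1 mM thiamine diphosphate, 10 mM MgCl2 and 10 μM FAD. Incubated 30 min at 37 °C for plant AHAS and 30 °C for fungal AHAS. Acetolactate formed was then quantified.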

Candida albicans [4] = assay: Inhibition of Candida albicans AHAS catalytic subunit at 100 uM using pyruvate as substrate measured after 30 mins by colorimetric method relative to control; outline: as §3
Candida albicans [5] = assay: Antifungal activity against Candida albicans isolate g5 grown in RPMI 1640 medium incubated for 24 hrs by microdilution method; format: functional; details: isolate g5, 24 h; outline: as §1
Candida albicans [6] = assay: Antifungal activity against Candida albicans SC5314 grown in YNB medium incubated for 24 hrs by microdilution method; format: functional; details: SC5314, 24 h; outline: as §1
Candida albicans [7] = assay: Antifungal activity against Candida albicans isolate 17 grown in YNB medium incubated for 24 hrs by microdilution method; format: functional; details: isolate 17, 24 h; outline: as §1
Candida albicans [8] = assay: Antifungal activity against Candida albicans isolate g5 grown in YNB medium incubated for 24 hrs by microdilution method; format: functional; details: isolate g5, 24 h; outline: as §1
Arabidopsis thaliana [9] = assay: Inhibition of Arabidopsis thaliana AHAS catalytic subunit using pyruvate as substrate at 100 uM measured after 30 mins by colorimetric method relative to control; outline: as §3
Arabidopsis thaliana [10] = assay: Inhibition of Arabidopsis thaliana AHAS catalytic subunit using pyruvate as substrate at 10 uM measured after 30 mins by colorimetric method relative to control; outline: as §3
[11] = system: Brassica rapa subsp. oleifera; assay: Herbicidal activity against Brassica campestris L assessed as inhibition of rape root growth at 100 mg/l root growth incubated for 48 hrs relative to control; format: functional
Outline: (§4)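 Rape seeds soaked in distilled water for 4 h, then placed on filter paper wetted with inhibitor solution, 15 seeds per 6-cm dish. Germinated in the dark at 28 °C for 48 h. Mean length of 10 roots per plate measured.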

[12] = system: Brassica rapa subsp. oleifera; assay: Herbicidal activity against Brassica campestris L assessed as inhibition of rape root growth at 10 mg/l root growth incubated for 48 hrs relative to control; format: functional; outline: as §4
Sclerotinia sclerotiorum = assay: Antifungal activity against Sclerotinia sclerotiorum assessed as reduction in growth at 50 mg/l by mycelium growth rate method relative to control; format: functional; outline: as §2
Phytophthora capsici = assay: Antifungal activity against Phytophthora capsici assessed as reduction in growth at 50 mg/l by mycelium growth rate method relative to control; format: functional; outline: as §2
[13] = system: Botryosphaeria berengeriana; assay: Antifungal activity against Physalospora pyricola assessed as reduction in growth at 50 mg/l by mycelium growth rate method relative to control; format: functional; outline: as §2
Colletotrichum = assay: Antifungal activity against Colletotrichum (W. anthracnose) assessed as reduction in growth at 50 mg/l by mycelium growth rate method relative to control; format: functional; outline: as §2
Fusarium fujikuroi = assay: Antifungal activity against Gibberella fujikuroi assessed as reduction in growth at 50 mg/l by mycelium growth rate method relative to control; format: functional; outline: as §2
Mythimna separata = assay: Insecticidal activity against Mythimna separata assessed as larval mortality at 600 mg/l by leaf-dip method; format: functional
Tobacco mosaic virus [14] = assay: Antiviral activity against Tobacco mosaic virus inoculated in Nicotiana tabacum leaves assessed as passivation by measuring local lesion numbers at 500 mg/l pre-incubated with virus for 30 mins followed by inoculation and measured up to 4 days; format: functional
Outline: (§5)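 Passivation assay: TMV mixed with an equal volume of compound solution for 30 min, then rubbed onto the left half of N. tabacum L. leaves. The right half received virus mixed with solvent as control. Local lesions counted 3–4 days after inoculation. Compounds tested at 500 or 100 mg/L.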

Tobacco mosaic virus [15] = assay: Antiviral activity against Tobacco mosaic virus inoculated in Nicotiana tabacum leaves assessed as passivation by measuring local lesion numbers at 100 mg/l pre-incubated with virus for 30 mins followed by inoculation and measured up to 4 days; format: functional; outline: as §5
[16] = system: Severe acute respiratory syndrome-related coronavirus; assay: Inhibition of SARS coronavirus M protease using AVLQSGFRKK as substrate at 20 uM by FRET assay relative to control
Outline: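 Purified SARS-CoV Mpro assayed by FRET. Protein, compound and substrate were preheated at 37 °C and oscillated. Fluorescence (ex 320/em 405 nm) was read every 5 s for 200 reads.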

Row | SMILES | MIC (Candida albicans [1]) [µg/mL] | inhibition at 50 µg/mL (Ceratobasidium cereale) [%] | MIC (Candida albicans [2]) [µg/mL] | inhibition (Candida albicans [3]) [%] | inhibition (Candida albicans [4]) [%] | MIC (Candida albicans [5]) [µg/mL] | MIC (Candida albicans [6]) [µg/mL] | MIC (Candida albicans [7]) [µg/mL] | MIC (Candida albicans [8]) [µg/mL] | inhibition (Arabidopsis thaliana [9]) [%] | inhibition (Arabidopsis thaliana [10]) [%] | inhibition (INH) [11] [%] | inhibition (INH) [12] [%] | inhibition at 50 µg/mL (Sclerotinia sclerotiorum) [%] | inhibition at 50 µg/mL (Phytophthora capsici) [%] | inhibition at 50 µg/mL [13] [%] | inhibition at 50 µg/mL (Colletotrichum) [%] | inhibition at 50 µg/mL (Fusarium fujikuroi) [%] | inhibition at 500 µg/mL (Tobacco mosaic virus [14]) [%] | inhibition [16] [%] | other results
1 | COc1nc(OC)nc(Sc2ccc(C(=O)O)c(C(F)(F)F)c2)n1 | > 100 | 38.1 | > 100 | 8.6 | 21.2 | > 100 | > 100 | > 100 | > 100 | 75.5 | 21.8 | 16.5 | 4 | 75 | 8.3 | 43.8 | 16.7 | 36.4 | 42.3 | 22.2 | mortality at 600 µg/mL (Mythimna separata): 80%; inhibition at 100 µg/mL (Tobacco mosaic virus [15]): 6.2%
2 | COc1nc(OC)nc(Sc2ccc(C(=O)O)cc2F)n1 | > 100 | 57.1 | > 100 | 52.3 | 94.9 | > 100 | > 100 | 3.12 (≈ 10 µM) | > 100 | 18.7 | 13.8 | 27.6 | 0 | 61.1 | 16.7 | 53.1 | 19 | 6.1 | 0 | 89.5 | mortality at 600 µg/mL (Mythimna separata): 30%; inhibition (Tobacco mosaic virus [15]): inactive
3 | COc1cc(OC)nc(Sc2ccc(C(=O)O)c(C(F)(F)F)c2)n1 | > 100 | 73.8 | > 100 | 2.1 | 20.6 | > 100 | > 100 | > 100 | > 100 | 77.4 | 37.7 | 45.2 | 0 | 75 | 8.3 | 35.9 | 14.3 | 30.3 | 0 | 21.7 | inhibition (Tobacco mosaic virus [15]): inactive
4 | COc1nc(OC)nc(Sc2ccc(C(F)(F)F)cc2C#N)n1 | > 100 |  | > 100 | 0 | 12 | > 100 | > 100 | > 100 | > 100 | 15 | 11.5 | 8.5 | 0 |  |  |  |  |  |  | 0 | 
5 | COc1cc(OC)nc(Sc2cc(C(F)(F)F)ccc2C(=O)O)n1 | > 100 |  | > 100 | 0 | 31.2 | > 100 | > 100 | > 100 | > 100 | 85.5 | 51.8 | 50 | 24.6 |  |  |  |  |  |  | 0 | 
6 | COc1nc(OC)nc(Sc2ccc(C#N)cc2C(F)(F)F)n1 | > 100 |  | > 100 | 10.5 | 22 | > 100 | > 100 | > 100 | > 100 | 10 | 0 | 5 | 0 |  |  |  |  |  |  | 18 | 
7 | COc1cc(OC)nc(Sc2ccc(C#N)c(C(F)(F)F)c2)n1 | > 100 |  | > 100 | 18.6 | 51.4 | > 100 | > 100 | > 100 | > 100 | 86.2 | 51.2 | 33.5 | 4.7 |  |  |  |  |  |  | 85 | 
8 | COc1cc(OC)nc(Sc2ccc(C(=O)O)cc2C(=O)O)n1 | > 100 |  | > 100 | 8 | 24 | > 100 | > 100 | > 100 | > 100 | 20 | 5 | 0 | 0 |  |  |  |  |  |  | 0 | 
9 | CCOc1ccccc1OS(=O)(=O)NC(=O)Nc1nc(OC)cc(OC)n1 [ETHOXYSULFURON] | 50 (≈ 126 µM) |  | 25 (≈ 62.8 µM) | 96.8 | 98.7 | 25 (≈ 62.8 µM) | 0.39 (≈ 0.979 µM) | 0.39 (≈ 0.979 µM) | 0.39 (≈ 0.979 µM) |  |  |  |  |  |  |  |  |  |  |  | 
10 | NC(=O)c1ncn([C@@H]2O[C@H](CO)[C@@H](O)[C@H]2O)n1 [RIBAVIRIN] |  |  |  |  |  |  |  |  |  |  |  |  |  |  |  |  |  |  | 37.6 |  | inhibition at 100 µg/mL (Tobacco mosaic virus [15]): 11.9%
11 | COc1nc(OC)nc(Sc2ccc(C(=O)O)cc2C(=O)O)n1 | > 100 |  | > 100 | 15.6 | 58.7 | > 100 | > 100 | > 100 | > 100 | 81.7 | 73.3 | 20.3 | 8 |  |  |  |  |  |  | 0 | 
12 | COc1nc(OC)nc(Sc2cc(Cl)ccc2C#N)n1 | > 100 | 40.5 | > 100 | 0 | 26.3 | > 100 | > 100 | > 100 | > 100 | 100 | 43.6 | 40 | 34.4 | 13.9 | 41.7 | 37.5 | 19 | 30.3 | 0 |  | mortality at 600 µg/mL (Mythimna separata): 25%; inhibition (Tobacco mosaic virus [15]): inactive
13 | COc1nc(OC)nc(Oc2cccc(Br)c2)n1 | > 100 | 52.4 | > 100 | 10.6 | 18.3 | > 100 | > 100 | > 100 | > 100 | 60 | 6.6 | 87.4 | 32.5 | 61.1 | 8.3 | 40.6 | 16.7 | 0 | 19.5 | 0 | inhibition (Tobacco mosaic virus [15]): inactive
14 | CNCC(=O)N[C@@H](CO)C(=O)N[C@H]1[C@H](O)[C@@H](O)[C@H](n2ccc(N)nc2=O)O[C@@H]1C(N)=O [NINGNANMYCIN] |  |  |  |  |  |  |  |  |  |  |  |  |  |  |  |  |  |  | 56.4 |  | inhibition at 100 µg/mL (Tobacco mosaic virus [15]): 27.8%
15 | COc1cc(OC)nc(Sc2ccc(C(F)(F)F)cc2C#N)n1 | > 100 |  | > 100 | 3.6 | 25 | > 100 | > 100 | > 100 | > 100 | 72.3 | 28.2 | 25.8 | 0 |  |  |  |  |  |  | 0 | 

— ChEMBL document CHEMBL4390648, “Chemical synthesis, crystal structure, versatile evaluation of their biological activities and molecular simulations of novel pyrithiobac derivatives” (Eur J Med Chem, 2019)
